Measured values published in ChEMBL document CHEMBL1144885 (J Med Chem, 2003).
pEC50, pKi: −log10 of the molar value.

What was measured:
Histamine H4 receptor [1] = molecular target: T1, Histamine H4 receptor (Homo sapiens, UniProt Q9H3N8); assay: Inhibitory activity determined by the inhibition of cAMP- stimulated beta-galactosidase transcription in SK-N-MC cells expressing the human Histamine H4 receptor; assay type: cell-based
Outline: (§1)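 SK-N-MC cells stably carrying human H4 receptor and a CRE-driven β-galactosidase reporter gene, grown overnight, then exposed 6 h at 37 °C to 1 μM forskolin plus ligand. Mean ± SEM, at least three independent experiments.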

Histamine H3 receptor [2] = molecular target: T2, Histamine H3 receptor (Homo sapiens, UniProt Q9Y5N1); assay: Inhibitory activity measured by [3H]- N alpha- methyl-histamine binding to membranes of SK-N-MC cells expressing the human Histamine H3 receptor; assay type: cell membranes
T2 sequence (Q9Y5N1 whole entry): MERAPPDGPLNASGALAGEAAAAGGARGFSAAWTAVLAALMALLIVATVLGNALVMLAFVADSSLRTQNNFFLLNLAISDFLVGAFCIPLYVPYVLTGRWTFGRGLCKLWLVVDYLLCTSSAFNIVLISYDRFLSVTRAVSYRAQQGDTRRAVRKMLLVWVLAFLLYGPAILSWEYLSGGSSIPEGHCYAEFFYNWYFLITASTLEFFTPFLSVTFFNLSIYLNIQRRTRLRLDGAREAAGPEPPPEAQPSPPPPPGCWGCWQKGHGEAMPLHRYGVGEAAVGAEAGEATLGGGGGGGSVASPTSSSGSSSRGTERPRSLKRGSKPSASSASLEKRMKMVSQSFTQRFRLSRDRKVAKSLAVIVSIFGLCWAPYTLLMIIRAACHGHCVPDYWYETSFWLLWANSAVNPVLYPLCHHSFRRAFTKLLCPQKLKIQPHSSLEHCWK

Histamine H4 receptor [3] = molecular target: T1, Histamine H4 receptor; assay: Intrinsic activity for Histamine H4 receptor
Outline: as §1, with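 “ligand. Medium removed; cells held overnight at 4 °C in pH 8 phosphate buffer containing Triton and 4 mM ONPG; absorbance read at 405 nm.” for “ligand.”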

Histamine H4 receptor [4] = molecular target: T1, Histamine H4 receptor; assay: Inhibitory activity measured by [3H]histamine binding to membranes of SK-N-MC cells expressing the human Histamine H4 receptor
Histamine H3 receptor [5] = molecular target: T2, Histamine H3 receptor; assay: Inhibitory activity determined by the inhibition of cAMP- stimulated beta-galactosidase transcription in SK-N-MC cells expressing the human Histamine H3 receptor; assay type: cell-based

T1 sequence (Q9H3N8 whole entry): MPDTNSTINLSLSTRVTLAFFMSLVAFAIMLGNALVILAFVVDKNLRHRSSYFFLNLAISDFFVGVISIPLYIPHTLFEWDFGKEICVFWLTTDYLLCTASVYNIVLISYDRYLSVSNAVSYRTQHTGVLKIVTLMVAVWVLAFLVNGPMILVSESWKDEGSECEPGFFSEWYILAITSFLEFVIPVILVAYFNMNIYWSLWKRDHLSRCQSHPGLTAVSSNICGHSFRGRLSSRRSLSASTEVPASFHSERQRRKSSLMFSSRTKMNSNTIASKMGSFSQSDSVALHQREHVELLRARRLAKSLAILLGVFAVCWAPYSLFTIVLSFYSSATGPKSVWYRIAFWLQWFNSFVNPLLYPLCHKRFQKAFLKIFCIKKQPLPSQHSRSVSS

SMILES | pEC50 (Histamine H4 receptor [1]) | pKi (Histamine H3 receptor [2]) | Intrinsic activity (Histamine H4 receptor [3]) | pKi (Histamine H4 receptor [4]) | pEC50 (Histamine H3 receptor [5])
N[C@H]1C[C@@H]1c1c[nH]cn1 [VUF-5297] | 5.15 | 8.03 | 0.61 | 5.96 | 8.23
c1nc(CC2CCNCC2)c[nH]1 [IMMEPIP] | 7.25 | 9.32 | 0.73 | – | 9.88
c1nc(C2CCNCC2)c[nH]1 | < 5.00 | 6.06 | – | 5.66 | 5.74
C[C@@H](N)Cc1c[nH]cn1 | 5.95 | – | 1.04 | – | –
c1nc(CC2CCCCN2)c[nH]1 (centres undefined) | < 5.00 | – | – | 5.05 | 6.10
c1nc(CCC2CCNCC2)c[nH]1 | < 5.00 | 7.70 | – | 6.43 | 7.88
c1ncc(CCCC2CCNCC2)[nH]1 | < 5.00 | 8.35 | – | 6.21 | 8.08
NCCCCc1c[nH]cn1 [IMBUTAMINE] | 7.05 | 8.39 | 0.96 | – | 8.13
C1=C(c2c[nH]cn2)CCNC1 | < 5.00 | 5.37 | – | 3.58 | 5.82
N[C@@H]1C[C@H]1c1cnc[nH]1 [VUF-5296] | < 5.00 | 7.17 | – | 5.42 | 7.24
NCCCCCCc1cnc[nH]1 | < 5.00 | 8.00 | – | 6.12 | 7.48
c1nc(CCC2CCCNC2)c[nH]1 (centres undefined) | 5.69 | 6.74 | 0.48 | 6.49 | 6.29
c1nc(C[C@H]2CCNC2)c[nH]1 | 6.38 | 8.28 | 0.85 | 7.43 | 8.68
C(=C1CCNCC1)c1c[nH]cn1 | < 5.00 | 8.23 | – | 5.76 | 8.50
C=C(c1c[nH]cn1)C1CCNCC1 | < 5.00 | 8.40 | – | 5.55 | 8.63
c1nc(CC2CCCNC2)c[nH]1 (centres undefined) | 5.40 | 7.17 | 0.64 | 6.21 | 7.31
NCC1CC1c1c[nH]cn1 (centres undefined) | 5.96 | 7.45 | 0.56 | 6.95 | 7.71
NCCCc1c[nH]cn1 [HOMOHISTAMINE] | 6.67 | 7.31 | 0.82 | – | 7.37
O=C(c1c[nH]cn1)C1CCNCC1 | < 5.00 | – | – | 3.32 | 5.56
c1nc(CC2CCNC2)c[nH]1 (centres undefined) | 6.13 | 8.44 | 0.83 | 7.29 | 8.88
NCCCCCc1c[nH]cn1 [IMPENTAMINE] | < 5.00 | – | – | 6.43 | 8.63
c1nc(CCCC2CCCCN2)c[nH]1 (centres undefined) | < 5.00 | 7.03 | – | 6.24 | 6.49
c1nc(CCCC2CCCNC2)c[nH]1 (centres undefined) | < 5.00 | – | – | 6.41 | –
c1nc(C[C@@H]2CCNC2)c[nH]1 | 5.99 | 8.85 | 0.8 | 6.85 | 9.41
c1nc(CCC2CCCCN2)c[nH]1 (centres undefined) | < 5.00 | – | – | 5.35 | < 5.00
